A selection: hits, their analogues and other compounds. The true share with any hit is near 0.72%.
bIAP activator = intestinal alkaline phosphatase (bovine) activation | purified bovine IAP, CDP-star luminescence, 30 min; active compounds read high; fold of DMSO-control signal, blank-subtracted | activation factor at 20 µM | AID 1016 | 200,000 tested, 0.17% active;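 active = activation factor of 2 or more at 20 µM, a signal rise over negative controls twice the positive control's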
hIAP inh = blocks human intestinal alkaline phosphatase; purified IAP, CDP-Star luminescence, 30 min; 330,000 tested, 0.12% active; P09923; inhibition, % at 10 µM;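 active = inhibition reaching a set limit with compound at 10 µM in the primary screen, cut at about 35% in these data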;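 also: plate controls were DMSO wells with enzyme for no effect and no-enzyme buffer wells for full effect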
Target sequence (P09923 whole entry, looked up): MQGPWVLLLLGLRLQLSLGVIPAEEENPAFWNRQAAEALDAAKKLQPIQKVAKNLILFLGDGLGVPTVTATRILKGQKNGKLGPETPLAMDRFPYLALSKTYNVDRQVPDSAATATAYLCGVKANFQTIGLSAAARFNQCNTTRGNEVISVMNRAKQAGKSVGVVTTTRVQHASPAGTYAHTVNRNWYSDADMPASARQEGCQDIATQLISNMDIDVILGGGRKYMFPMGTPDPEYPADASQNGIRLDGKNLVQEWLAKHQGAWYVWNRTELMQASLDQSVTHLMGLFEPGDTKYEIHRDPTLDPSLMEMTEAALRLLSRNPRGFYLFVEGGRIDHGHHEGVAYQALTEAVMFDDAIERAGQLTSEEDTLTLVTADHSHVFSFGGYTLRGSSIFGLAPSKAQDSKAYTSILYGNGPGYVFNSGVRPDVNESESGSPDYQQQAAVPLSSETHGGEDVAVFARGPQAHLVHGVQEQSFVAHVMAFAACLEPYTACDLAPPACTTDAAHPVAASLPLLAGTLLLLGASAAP
mIAP inh = blocks mouse intestinal alkaline phosphatase. purified mouse IAP, CDP-Star luminescence, 30 min. inhibition, % at 10 µM. 330,000 tested, 0.2% active. AID 2806;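 active = inhibition of at least 40% at 10 µM in the primary screen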;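 also: plate controls were DMSO with enzyme for no effect and no enzyme wells for full effect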
mIAP activ = mouse IAP activation | AID 2805 | muIAP, CDP-Star luminescence, 30 min; active compounds read high; 1 = vehicle-only enzyme signal, 0 = enzyme-free wells | activation factor at 10 µM | 330,000 tested, 0.24% active;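 active = activation factor of at least 2 at 20 µM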
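Assay system: mouse IAP enzyme / Compound: DMSO-dissolved test compounds / Timing: 30 min, room temperature / Measured by: luminescence from enzymatic CDP-Star hydrolysis / Control set: DMSO-only wells, enzyme-free buffer wells as negative control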
bIAP inhibitor = blocks bovine intestinal alkaline phosphatase activity | purified bovine IAP, CDP-star luminescence, 30 min | inhibition, % at 20 µM | 190,000 tested, under 10 active;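 active = over 50% inhibition of intestinal alkaline phosphatase at 20 µM in the single-dose screen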
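Assay system – bovine IAP enzyme · Quantity – bovine IAP at 1/65,000,000 final dilution · Detection – CDP-star luminescence signal · Times – 30 min reaction at room temperature · Also added – CDP-star substrate at 30 µM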
hIAP activ = increases human intestinal alkaline phosphatase activity. activation factor at 10 µM. 330,000 tested, 0.16% active. P09923. purified human IAP, CDP-Star luminescence, 30 min; active compounds read high; 1 = vehicle-only enzyme, 0 = enzyme-free background;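 active = activation factor of the enzyme at least 2-fold when tested at 20 µM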
mIAP inh confirm = mouse IAP inhibition confirmation | shares compounds with mIAP inh | 11,000 tested, 4.7% active | inhibition, % at 10 µM | purified mouse IAP, CDP-Star luminescence, 30 min;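 active = inhibition of at least 40% at 10 µM in either of the two replicates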;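 also: plate controls were DMSO wells with enzyme for no effect and buffer wells lacking enzyme for full effect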
Active calls of the source: *; . = no result shown.

SMILES	bIAP activator	hIAP inh	mIAP inh	mIAP activ	bIAP inhibitor	hIAP activ	mIAP inh confirm
Cc1nc(SCC(=O)Nc2ccc3[nH]c(=O)[nH]c3c2)nc(C)c1C	.	-10	8	0.92	.	1.1	.
Cc1ccc(S(=O)(=O)NCCC(=O)N2CCC(C(N)=O)CC2)cc1C	.	-2	-2	1	.	1	.
O=S(=O)(c1ccc(NC(=S)N/N=C/c2ccc(O)c(O)c2)cc1)N1CCOCC1	.	34	70*	0.29	.	0.66	76*
CCn1nc(NS(=O)(=O)c2ccccc2)c2cc3cc(C)ccc3nc21	.	-9	5	0.95	.	1.1	.
Cc1nc(C)n(CC(=O)N2CCCC(C(=O)c3cccc4ccccc34)C2)n1 (stereo unspecified)	1	0	3	0.97	-5	1	.
O=C1CC(c2ccccc2)Oc2cc(O)cc(O)c21 (stereo unspecified)	.	-3	2	0.98	.	1	.
O=C(COC(=O)c1cncc(Br)c1)NC12CC3CC(CC(C3)C1)C2	.	-5	0	1	.	1	.
N#CC1=C(S)N(c2ccccc2)C(c2ccc(-c3ccc(Cl)c(Cl)c3)o2)NC1=O (stereo unspecified)	.	22	17	0.83	.	0.78	.
COc1ccc(C2CC(c3ccccc3F)=NN2c2ccc(S(N)(=O)=O)cc2)cc1 (stereo unspecified)	.	.	-114	2.1*	.	.	-113
Cc1ccc(/C=C/C2=Cc3c(sc(NC(=O)CSc4n[nH]c(N)n4)c3C#N)C(C)(C)C2)o1	0.9	-16	47*	0.53	12	1.2	51*
CN(C)c1ccc(N=Nc2cccc(F)c2)cc1	.	5	12	0.88	.	0.95	.
C[C@H](CO)N1C[C@H](C)[C@H](CN(C)Cc2ccc(Oc3ccccc3)cc2)Oc2ccc(NC(=O)Nc3cccc4ccccc34)cc2CC1=O	.	0	-176	2.8*	.	1	-103
O=C(O)CCC(=O)N1CCC(n2nnc3cc(C(F)(F)F)ccc32)CC1	.	-4	0	1	.	1	.
CC(=O)c1cccc(S(=O)(=O)Nc2cc(C(F)(F)F)ccc2N2CCOCC2)c1	.	0	12	0.88	.	1	.
COc1ccc(-c2cc(C(=O)N3CCN(c4cccc(C)c4C)CC3)c3ccccc3n2)cc1OC	.	4	4	0.96	.	0.96	.
CSc1c(CN2CCN(C)CC2)c2ccccc2n1C	.	4	-11	1.1	.	0.96	.
O=C1NC(=Nc2ccccc2)S/C1=C\C=C\c1ccco1	1	14	73*	0.27	2	0.86	72*
COc1ccc(NC(=O)NC23CC4(C)CC(C)(CC(C)(C4)C2)C3)cc1	1	-30	-207	3.1*	0	1.3	-108
O=C(Nc1ccccc1)Nc1csc2ccccc12	.	-4	-223	3.2*	.	1	-108
O=C(Nc1nc(-c2ccco2)c(-c2ccco2)s1)c1ccc(F)cc1F	.	8	51*	0.49	.	0.92	60*
O=C(N/N=C/c1ccc([N+](=O)[O-])o1)c1sc2ccccc2c1Cl	.	13	42*	0.58	.	0.87	54*
CCCCCOc1ccc(C(=O)CCC(=O)NNC(=O)c2ccncc2)cc1	.	-82	-178	2.8*	.	1.8	-252
COc1cc(OC)c(-c2c3cc(O)c(=O)cc-3oc3cc(O)c(O)cc23)cc1OC	1	-14	44*	0.56	-2	1.1	59*
Cc1ccc(/C=c2\sc3nc(-c4ccco4)nn3c2=O)o1	1.1	-3	60*	0.4	-5	1	81*
O=C(COC(=O)CCc1ccccc1)Nc1ccc(F)cc1Cl	.	-4	-2	1	.	1	.
SMILES	bIAP activator	hIAP inh	mIAP inh	mIAP activ	bIAP inhibitor	hIAP activ	mIAP inh confirm
O=C(Nc1ccc(Cl)c(Cl)c1)Nc1ccc(Br)cc1F	1.1	5	-253	3.5*	-10	0.95	-124
CCc1ccccc1NC(=O)CSc1nc2n[nH]c(C)c2c(=N)n1-c1ccc(OC)cc1	0.9	.	.	.	7	.	.
Cc1cc(Cl)ccc1NC(=S)NCCC(c1ccccc1)c1ccccc1	1.4	-9	-266	3.7*	-39	1.1	-105
Cc1ccc(C(=O)OCC(=O)N(Cc2ccccc2)C(C)C)cc1C	.	2	-4	1	.	0.98	.
CC(=O)Nc1ccc(C=NNc2ccc([N+](=O)[O-])cc2S(=O)(=O)Nc2ccccc2C(=O)O)cc1	.	11	32	0.68	.	0.89	.
CC(C)c1ccc(OCC(=O)NNC(=S)NC(=O)C2CC2)cc1	.	4	13	0.87	.	0.96	.
O=C(Nc1ccccc1)Nc1ccc2c(c1)CCC2	.	8	-118	2.2*	.	0.92	-95
CCc1ccc(C(C(=O)NCc2ccc(OC)cc2)N(CCOC)C(=O)Cc2cccs2)cc1 (stereo unspecified)	1.2	5	-25	1.3	-19	0.95	.
COc1cc(NC(=O)NC2Cc3ccccc3C2)cc(OC)c1	.	-28	-237	3.4*	.	1.3	-169
O=c1ccc2cc3c([nH]c4ccc(Br)cc43)oc-2c1O	1	25	48*	0.52	2	0.75	44*
N#C/C(=C\c1ccc(N2CCCCC2)c([N+](=O)[O-])c1)c1nn(-c2ccccc2)c(N)c1C#N	0.9	19	16	0.84	12	0.81	.
O=C(N/N=C/c1ccc([N+](=O)[O-])o1)c1ccncc1	.	-14	43*	0.57	.	1.1	48*
CC(=O)Nc1ccc(S(=O)(=O)N2CCN(S(=O)(=O)N3CCOCC3)CC2)cc1	.	-15	-11	1.1	.	1.1	.
C#CCOCCOCCOCCNc1nc(N2CCN(C(=O)CCCCCCCCCCNC(=O)[C@H]([C@@H](C)CC)n3cc(CCCCCN)nn3)CC2)nc(N2CCN(C(=O)CCCCCCCCCCNC(=O)[C@H](CO)n3cc(CCCCCN)nn3)CC2)n1	.	3	-110	2.1*	.	0.97	-151
COC(=O)c1ccc(NC(=O)Nc2cccc(F)c2)cc1	0.9	-1	-160	2.6*	11	1	-97
O=C(Nc1ccc(Br)cc1)NC1CCCCCCC1	.	-6	-399	5*	.	1.1	-174
COc1ccc(CCNC(=O)c2cc(-c3cc(Cl)cc(Cl)c3)oc2C)cc1	1	0	-300	4*	-3	1	-107
CCc1ccc(NC(=O)C(=S)NC2CCCCC2)cc1	1	-24	15	0.85	2	1.2	.
C#CCOCCOCCOCCNc1nc(N2CCN(C(=O)CCCCCCCCCCNC(=O)[C@@H](CCC(=O)O)n3cc(CCCCCN)nn3)CC2)nc(N2CCN(C(=O)CCCCCCCCCCNC(=O)[C@H]([C@@H](C)CC)n3cc(CCCCCN)nn3)CC2)n1	.	-2	-120	2.2*	.	1	-176
CCN(CC)C(=O)Cn1cc(S(=O)(=O)CC(=O)Nc2cc(OC)ccc2OC)c2ccccc21	.	16	10	0.9	.	0.84	.

Assay outcomes: PubChem BioAssay, Sanford-Burnham Center for Chemical Genomics
